Bioassay records deposited in PubChem BioAssay by Sanford-Burnham Center for Chemical Genomics.
LMPTP inh – LMPTP (human) inhibition; P24666; recombinant LMPTP-A, OMFP fluorogenic substrate, fluorescence intensity; inhibition, % at 20 µM; actives 0.22% (n = 360,000);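 active = compounds that cut the enzyme signal by at least half of the control window in the single-dose screen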;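 also: plate controls were DMSO wells with enzyme plus substrate for no effect and substrate without enzyme for full effect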
Target sequence (P24666 whole entry, looked up): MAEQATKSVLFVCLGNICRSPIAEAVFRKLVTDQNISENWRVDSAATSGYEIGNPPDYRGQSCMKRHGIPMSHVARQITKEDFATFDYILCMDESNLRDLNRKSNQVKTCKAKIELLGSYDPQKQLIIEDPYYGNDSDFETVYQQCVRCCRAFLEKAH
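Test system: LMPTP-A phosphatase enzyme. Amount: LMPTP-A at 0.625 nM final in the reaction. Reagent: OMFP substrate, 400 µM final. Times: 50 min at room temperature. Signal: endpoint fluorescence intensity from OMFP dephosphorylation. Read-out basis: % inhibition. Benchmarks: no-enzyme and uninhibited controls.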
NadD inh – blocks S. aureus nicotinate mononucleotide adenylyltransferase. purified NadD enzyme, colorimetric absorbance read-out. inhibition, % at 20 µM. actives 0.78% (n = 360,000); in the data active = inhibition above about 26%
STEP inh – STEP (human) phosphatase inhibition | P54829 | recombinant STEP, OMFP fluorogenic substrate, fluorescence | inhibition, % at 20 µM | actives 0.25% (n = 360,000) | AID 588621;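 active = inhibition at 20 µM, scaled per plate between control wells, above about 37%, limit read from the data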;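 also: 0% = DMSO with enzyme and substrate and 100% = substrate only without enzyme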
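System: STEP (striatal-enriched tyrosine phosphatase) enzyme, cell-free; medium: Bis-Tris pH 6.0 buffer with DTT, detergent; dosing: 20 µM, 1% DMSO; times: reaction 20 min, ambient temperature; detection: fluorescence, 480/540 nm; read-out basis: normalized % inhibition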
SUMO1-SIM PPI – alters human SUMO1 binding to SIM partners | SUMO1 binding to a labelled peptide, TR-FRET, 1 h | inhibition, % at 20 µM | actives 0.33% (n = 360,000); in the data active = inhibition above about 37%
Target sequence (P63165 whole entry, looked up): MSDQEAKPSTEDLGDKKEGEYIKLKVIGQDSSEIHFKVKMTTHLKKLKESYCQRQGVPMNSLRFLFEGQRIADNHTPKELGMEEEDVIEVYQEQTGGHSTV
Scp1 inh – Scp-1 (human) phosphatase inhibition | Q9GZU7 | Recombinant Scp1, phosphopeptide, malachite green phosphate absorbance | inhibition, % at 20 µM | actives 0.88% (n = 340,000) | AID 493091;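 active = inhibition above about 50% at 20 µM, limit read from the data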;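 also: plate controls were DMSO wells with enzyme for no effect and wells lacking enzyme for full effect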
Target sequence (Q9GZU7 76-261 limits assumed): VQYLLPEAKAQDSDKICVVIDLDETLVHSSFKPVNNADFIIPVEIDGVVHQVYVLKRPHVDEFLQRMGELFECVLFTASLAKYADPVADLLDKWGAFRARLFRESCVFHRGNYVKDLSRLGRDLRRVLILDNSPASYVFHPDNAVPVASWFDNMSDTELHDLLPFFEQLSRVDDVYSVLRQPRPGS
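assay system = SCP-1 phosphatase catalytic domain, residues 76-261 | buffer or medium = 50 mM Tris acetate pH 5.5, 0.005% Tween-20, 10 mM MgCl2 | incubation = enzyme reaction 45 min at room temperature, colour 5 min, stabilisation 30 min | signal = Phosphate-binding colour reagent, absorbance read at 630 nm | measure = % inhibition at 20 µM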
DNMT1 block – inhibitors of human DNMT1. P26358. DNMT1 molecular beacon, Hinp1I cleavage, fluorescence. inhibition (reported as % activation of signal), % at 10 µM. actives 0.83% (n = 360,000). AID 588458; in the data active = inhibition above about 50%
DNMT1 inh conf – DNMT1 inhibition confirmation, single concentration | DNMT1 molecular beacon HinP1I cleavage, fluorescence | actives 8% (n = 2,300) | AID 602385 | inhibition, % at 10 µM | shares compounds with DNMT1 block;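 active = average inhibition of at least 30% in the single-concentration confirmation test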
Beacon interf – shows spectral interference in the DNMT1 beacon assay. shares compounds with DNMT1 block. DNMT1 molecular beacon spectral interference counterscreen, fluorescence 485/520. activation (fluorescence interference), % at 10 µM. actives 1% (n = 2,300). AID 602387;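 active = activation of at least 30% at 10 µM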;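 also: DNMT1 catalytic domain with a HinP1I cleavage step and a FAM/dabcyl DNA beacon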
Numbers without * were called inactive; · = not tested or not shown; ! = not active in a repeat. Compounds with a hit are over-represented: about 2.3% of the library has one in this group of screens.

SMILES | LMPTP inh | NadD inh | STEP inh | SUMO1-SIM PPI | Scp1 inh | DNMT1 block | DNMT1 inh conf | Beacon interf
CCOC(=O)NCc1ccc2[nH]c(C)cc2c1 | 3.1 | -1.0 | 1.2 | -22.7 | 1.5 | -13.2 | · | ·
Cc1cccc(NC(=O)CSCC(=O)Nc2ccccc2N2CCCCC2)c1 | 2.1 | -2.8 | 1.6 | 7.8 | -4.8 | 93.7* | 7.0 | 9.1
Cc1ccc(C(=O)Nc2cccc(C(F)(F)F)c2)cc1NC(=O)c1nccn1C | 4.2 | -6.8 | 1.0 | 4.5 | -3.8 | 56.2*! | 0.2 | 5.4
COc1cc(CCNC(=O)c2cnn3ccccc23)cc(OC)c1OC | 0.5 | -3.2 | 0.6 | -0.3 | -12.9 | 79.8* | 1.4 | -0.1
Cc1ccc(CNC(=O)c2cc3c(=O)n4ccccc4nc3n(CC3CCCO3)c2=N)cc1 (configuration not stated) | 2.3 | 3.1 | -0.3 | -14.6 | 6.0 | -4.3 | · | ·
CC(C)CC(C)c1cc(N)nc2nc3ccccc3n12 (configuration not stated) | 15.2 | 0.5 | 0.9 | -0.1 | 0.8 | 2.0 | · | ·
CCn1c(SCC(=O)Nc2ccc3c(c2)OCO3)nnc1C1CC1 | -1.7 | -2.8 | 1.0 | 0.3 | 1.4 | -0.9 | · | ·
CN(C)S(=O)(=O)c1ccc2c(c1)C(CC(=O)O)OC2=O (configuration not stated) | 1.1 | 0.7 | -0.7 | 4.4 | 2.4 | 91.2* | 6.0 | 10.6
CCOC(=O)c1ccc(NC(=O)c2cn(CCC#N)nc2-c2ccc3c(c2)OCCO3)cc1 | 1.1 | -7.9 | -2.2 | 3.8 | -8.7 | -10.7 | · | ·
COc1ccc(OC)c(C(=O)CN2CCN(S(=O)(=O)c3ccc(Br)cc3)CC2)c1 | -4.9 | -6.1 | 6.7 | -0.5 | -1.2 | -5.2 | · | ·
CNC(=O)COC(=O)/C=C/c1ccco1 | 2.4 | -2.3 | -0.3 | -5.2 | 12.5 | 4.9 | · | ·
C=CCN(c1nc(C)cc(OC)n1)S(=O)(=O)c1ccc(C)cc1 | 1.2 | -2.1 | -0.6 | 1.5 | -3.7 | 96.7* | 0.7 | 5.5
CCOc1ccc(S(=O)(=O)N2Cc3ccccc3CC2C(=O)O)cc1 (configuration not stated) | 0.0 | -4.8 | 0.8 | -5.7 | -5.8 | -3.2 | · | ·
Cc1cccc(S(=O)(=O)NC(=O)C2(C)CCN2C(=O)c2ccccc2CCc2ccccc2)c1 (configuration not stated) | -0.3 | 0.3 | -0.1 | -0.5 | · | 7.3 | · | ·
O=c1cc(CN2CCN(c3ccc(F)cc3)CC2)c2cc3c(cc2o1)CCCC3 | 1.6 | 7.3 | 2.4 | -0.7 | 2.2 | 63.5* | 2.5 | 0.7
COc1cc(C=NNc2ccccc2[N+](=O)[O-])cc(OC)c1OC | 1.4 | -3.8 | 2.1 | -14.9 | · | 53.4* | 3.5 | 0.3
NC(=O)C(CC(=O)O)NC(=O)[C@@H]1CCOc2c(I)cc([N+](=O)[O-])cc2C(=O)N[C@@H](CCC(=O)O)C(=O)N[C@@H](CO)C(=O)N1 (some centres not stated) | · | · | · | · | 29.5 | · | · | ·
O=C1CN(C(=O)NCC(=O)N[C@H](Cc2ccccc2)C(=O)O)c2ccccc2N1 | -1.2 | -6.8 | -1.2 | 1.7 | -7.1 | 74.3* | 0.7 | 5.9
O=c1[nH]c(/C=C/c2ccc([N+](=O)[O-])cc2)c([N+](=O)[O-])c(=O)[nH]1 | -1.5 | -2.4 | 3.9 | 8.1 | -2.8 | 6.3 | · | ·
CN(Cc1cccc(F)c1)C(=O)Cc1ccc(S(=O)(=O)N2CCOCC2)s1 | -7.6 | 2.3 | -0.3 | 0.6 | -8.0 | -2.1 | · | ·
CCCC[N+](C)(C)CCC(=O)NC(C)(C)CS(=O)(=O)[O-] | -0.7 | -8.9 | 7.1 | 0.7 | 42.8 | 66.1* | 5.0 | 1.2
Cc1ccccc1N(C)S(=O)(=O)c1nnc(NC(=O)c2ccco2)s1 | 13.3 | 9.2 | 1.3 | 18.6 | 27.2 | 53.6* | 3.1 | 0.9
COc1ccc(CCN2CC(C(=O)OCC(=O)Nc3c(C)nn(-c4ccccc4)c3C)CC2=O)cc1OC (configuration not stated) | 0.0 | -0.1 | 1.1 | 6.2 | 1.2 | 85.9* | 3.6 | 4.0
Cc1nnc(NS(=O)(=O)c2ccc(N)cc2)s1 | -0.7 | 0.7 | 1.9 | -2.5 | -9.0 | -1.9 | · | ·
